# High-throughput results from PubChem BioAssay.
# PfGluPho inh: PfG6PD (Plasmodium falciparum) enzyme inhibition; PfGluPho enzyme, NADPH resazurin-diaphorase fluorescence; inhibition, % at 20 µM; 350,000 tested, 0.78% active;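 active = inhibition reaching at least a set limit at 20 µM in the primary screen, cut at about 59% in these data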
# HKDC1 inh: blocks human hexokinase HKDC1 activity; AID 493160; inhibition, % at 20 µM; recombinant HKDC1, G6PDH/diaphorase resazurin coupled fluorescence; Q2TB90; 340,000 tested, 0.16% active;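 active = inhibition above about 35% when tested at 20 µM, limit read from the data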
# Target sequence (Q2TB90 whole entry, looked up): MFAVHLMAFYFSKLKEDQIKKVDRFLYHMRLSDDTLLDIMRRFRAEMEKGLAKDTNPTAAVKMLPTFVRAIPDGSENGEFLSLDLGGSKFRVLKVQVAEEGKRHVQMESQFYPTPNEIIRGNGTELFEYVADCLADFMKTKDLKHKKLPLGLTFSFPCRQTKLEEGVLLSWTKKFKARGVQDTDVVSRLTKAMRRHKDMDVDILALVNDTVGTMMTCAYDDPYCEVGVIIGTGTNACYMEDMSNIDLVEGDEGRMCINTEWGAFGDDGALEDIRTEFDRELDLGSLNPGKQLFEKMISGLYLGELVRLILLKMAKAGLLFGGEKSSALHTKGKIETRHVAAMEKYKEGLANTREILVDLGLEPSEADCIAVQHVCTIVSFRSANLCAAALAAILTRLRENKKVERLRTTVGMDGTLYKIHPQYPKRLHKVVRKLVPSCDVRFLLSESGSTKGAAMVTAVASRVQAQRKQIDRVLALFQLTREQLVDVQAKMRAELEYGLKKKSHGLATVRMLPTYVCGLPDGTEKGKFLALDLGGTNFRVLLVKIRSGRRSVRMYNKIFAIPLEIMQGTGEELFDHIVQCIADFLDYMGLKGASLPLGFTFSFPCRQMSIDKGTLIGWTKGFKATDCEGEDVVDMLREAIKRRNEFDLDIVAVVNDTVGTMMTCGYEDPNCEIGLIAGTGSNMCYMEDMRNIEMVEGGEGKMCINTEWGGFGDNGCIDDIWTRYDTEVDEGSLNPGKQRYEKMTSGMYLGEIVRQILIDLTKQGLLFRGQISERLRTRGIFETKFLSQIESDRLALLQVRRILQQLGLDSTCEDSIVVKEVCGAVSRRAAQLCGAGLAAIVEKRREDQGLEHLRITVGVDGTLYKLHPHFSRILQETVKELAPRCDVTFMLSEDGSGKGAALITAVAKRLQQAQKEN
#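 Material – in-house recombinant HK5 (HKDC1) enzyme · Quantity – HKDC1 at 5 µg/mL · Buffer or medium – pH 8.0 Tris buffer with 10 mM MgCl2 · Reagent – glucose with 1 mM ATP · Dosing – single 20 µM dose · Times – reaction time 90 min, room temperature, protected from light · Technique – resorufin fluorescence at 613 nm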
# M18AAP inhibitor: PfM18AAP enzyme inhibition | 290,000 tested, 1.2% active | recombinant PfM18AAP, H-Glu-NHMec fluorogenic cleavage | inhibition, % at 7.35 µM;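 active = inhibition above the campaign mean inhibition over all tested compounds plus 3 SD, cut at about 28% in these data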
# Neddyl block: inhibitors of human cullin neddylation. 360,000 tested, 0.58% active. TR-FRET cullin neddylation, biochemical. P61081+Q13564. inhibition, % at 25 µM; in the data active = inhibition above about 36%
# PfG6PD confirm: confirmation of Plasmodium falciparum G6PD inhibitors; shares compounds with PfGluPho inh; recombinant PfGluPho, NADPH-diaphorase-resazurin fluorescence; inhibition, % at 20 µM; 2,400 tested, 34% active; AID 504753;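 active = inhibition of at least 50% at 20 µM in any single replicate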
# Diaph ctr 10uM: diaphorase inhibition or oxidation at 10 uM NADPH; shares compounds with PfGluPho inh; diaphorase-coupled resazurin reduction, fluorescence, NADPH 10 uM; inhibition, % at 20 µM; 820 tested, 39% active; AID 504862;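 active = average inhibition reaching 50% or more with the compound at 20 µM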;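 also: resorufin red fluorescence formed as diaphorase reduces resazurin using NADPH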
# Diaphorase 30uM: counter-screen for P. falciparum G6PD inhibitors: diaphorase inhibitors, oxidizers; shares compounds with PfGluPho inh; Diaphorase/resazurin coupled assay, resorufin fluorescence, 30 uM NADPH; inhibition, % at 20 µM; 820 tested, 29% active; AID 504863;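 active = inhibition averaging 50% or more, tested at 20 µM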
# Neddyl conf: cullin neddylation inhibition, confirmation | shares compounds with Neddyl block | TR-FRET cullin neddylation biochemical assay | calls only at 25 µM | 1,800 tested, 13% active; in the data active = inhibition above about 40%;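 also: neddylation substrate is the cullin 1 ring ligase complex with SKP2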
# Numbers stand for hits; - = inactive; . = not tested or not shown; + = active, no number. Most compounds without a hit are left out; they make up all but 2.2% or so of the library.
SMILES,PfGluPho inh,HKDC1 inh,M18AAP inhibitor,Neddyl block,PfG6PD confirm,others
O=c1[nH]c(=S)n(-c2ccccc2F)c(O)c1C=NCCN1CCNCC1,-,-,-,-,.,
Cc1ccc(/C=C2\C(=O)NC(=S)N(c3ccccc3F)C2=O)s1,66,-,-,-,56,Diaph ctr 10uM=-;Diaphorase 30uM=-
C[n+]1ccc(-c2ccccc2)c2ccccc21,-,-,.,28,.,Neddyl conf=+
COc1ccc(N2C(=O)/C(=C/c3cccs3)C(=O)NC2=S)cc1,-,-,-,-,.,
CC(C)N1CCN(c2ccc(O)cc2)CC1,72,-,-,-,-,
Cc1cccc(N=C2c3cc([N+](=O)[O-])ccc3-c3c2cc([N+](=O)[O-])cc3[N+](=O)[O-])c1,74,-,.,-,-,
CCOP(=S)(OCC)Oc1cc(C)oc(=O)c1Cl,63,-,-,-,-,
CN1CCC(OC(=O)Cc2ccccc2)CC1,-,-,-,-,.,
CC(C)(C)C(O)C(Oc1ccc(Cl)cc1)n1cncn1 (stereo not given),-,-,-,-,.,
CCCCCCC(=O)N/N=C/c1c(O)n(C2CC2)c(=S)[nH]c1=O,-,-,-,56,.,Neddyl conf=-
Oc1ccccc1/C=N/NP(=S)(c1ccccc1)c1ccccc1,-,-,-,-,.,
Cc1cc(N(CCCl)CCCl)ccc1C=NNC(=O)c1cccnc1,-,-,.,39,.,Neddyl conf=-
Cc1ccc(C2N3CCCN23)cc1 (stereo not given),-,-,-,-,.,
Cc1ccc(-c2nc(N3CCOCC3)s[n+]2-c2ccccc2)cc1,60,-,-,-,77,Diaph ctr 10uM=-;Diaphorase 30uM=-
O=C1CN=C(c2ccc[nH]2)c2cc(Cl)ccc2N1,-,-,-,39,.,Neddyl conf=+
COc1cccc(C(c2nnnn2-c2c(C)cccc2C)N2CCC(n3c(=O)[nH]c4ccccc43)CC2)c1OC (stereo not given),.,.,.,-,.,
NCCc1cc(O)c(O)cc1O,94,-,.,-,68,Diaph ctr 10uM=53;Diaphorase 30uM=-
CN1C(=O)/C(=C/c2cccn2-c2ccc3ccccc3c2)C(=O)NC1=S,-,-,-,-,.,
CN(C)C(=O)Oc1c(Cl)cc(Cl)c2ccccc12,-,-,-,-,.,
COc1cccc(N2C(=O)NC(=O)/C(=C/c3ccc([N+](=O)[O-])s3)C2=O)c1,83,-,-,-,-,
COc1ccc(N2C(=O)/C(=C/C=C/c3ccccc3[N+](=O)[O-])C(=O)NC2=S)cc1,61,-,-,.,-,
CC=C(C)C1(CCC)C(=O)NC(=S)NC1=O,-,-,.,-,.,
COc1ccc(CN2Cc3cc(N4CCOCC4)ccc3-n3nncc3C2)cc1,.,.,.,-,.,
CN(C)C(=O)Oc1ccc(Cl)c2cccnc12,-,-,-,42,.,Neddyl conf=-
O=c1[nH]c(=O)n(-c2ccccc2)c(O)c1/C=C1/C(c2ccccc2)=Nc2ccccc21,-,-,-,-,.,
SMILES,PfGluPho inh,HKDC1 inh,M18AAP inhibitor,Neddyl block,PfG6PD confirm,others
O=C(N[C@H]1CP(=O)(Oc2ccccc2)O[C@H](COCc2ccccc2)[C@H]1O)C(Cl)(Cl)Cl (stereo not given in full),-,-,.,-,.,
O=C1CN=C(c2ccc(Br)cc2)c2oc3ccccc3c2N1,-,-,-,40,.,Neddyl conf=-
O=C1C(Cl)=CC(=Nc2ccc(O)cc2)C=C1Cl,116,-,.,-,111,Diaph ctr 10uM=93;Diaphorase 30uM=81
CCn1nc(/C=C/c2ccccc2)nc2c(=O)n(C)c(=O)nc1-2,102,-,-,-,76,Diaph ctr 10uM=93;Diaphorase 30uM=98
Cc1ccc(/C=C2\C(=O)NC(=S)N(c3ccc(F)cc3)C2=O)s1,-,-,-,-,.,
CC(=O)OC1N=C(c2ccc(Cl)cc2)c2cc(Br)ccc2NC1=O (stereo not given),78,-,-,-,-,
CC1CN=C(NCCc2ccccc2)S1 (stereo not given),-,-,-,-,.,
CCn1c(O)c(/C=N/NC(=O)c2ccccc2)c(=O)[nH]c1=S,-,-,-,60,.,Neddyl conf=-
C[C@]12CCC3C(CC[C@@H]4C[C@H](O)CC[C@]34C)C1CCC2=O (stereo not given in full),-,-,.,-,.,
COc1ccc(OC)c(C(O)C2CCCCN2)c1 (stereo not given),-,-,-,-,.,
Cc1cc2c(cc1C)NP(=S)(c1ccccc1)N2,-,-,.,-,.,
CCOc1cc(C=C2C(=O)NC(=S)NC2=O)ccc1O,-,-,.,-,.,
